# Laboratory results as given in ChEMBL document CHEMBL2203116, “Synthesis and evaluation of novel carbon-11 labeled oxopurine analogues for positron emission tomography imaging of translocator protein (18 kDa) in peripheral organs” (J Med Chem, 2011).
# Experiments:
# [1] = Lipophilicity, log D of the compound in octanol-phosphate buffer at pH 7.4 by shake flask method; type: physicochemical
# Procedure, shortened: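 Radioligand (~200000 cpm) shaken with n-octanol (3.0 g) and 0.1 M sodium phosphate buffer pH 7.4 (3.0 g). Vortexed 3 min at room temperature, centrifuged 3500 rpm for 5 min. Phases weighed and counted; organic layer repartitioned until consistent. LogD = log of the cpm/g octanol to cpm/g buffer ratio. Triplicate.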
# Translocator protein = Translocator protein (Rattus norvegicus, UniProt P16257); assay: Displacement of [11C]-PK-11195 from TPSO in Sprague-Dawley rat brain homogenate after 30 mins by gamma counting; type: tissue-based
# Chain of Translocator protein (P16257 whole entry, looked up): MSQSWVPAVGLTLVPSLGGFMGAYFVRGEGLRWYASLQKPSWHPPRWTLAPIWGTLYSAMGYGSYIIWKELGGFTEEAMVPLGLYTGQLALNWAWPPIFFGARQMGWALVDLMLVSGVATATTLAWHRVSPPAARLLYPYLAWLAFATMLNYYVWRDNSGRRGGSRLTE
logD [1],Ki (Translocator protein) [nM],SMILES
1.81,40,CN(Cc1cccnc1)C(=O)Cn1c(=O)n(C)c2cnc(-c3ccccc3)nc21
2.17,13.2,CCN(Cc1cccnc1)C(=O)Cn1c(=O)n(C)c2cnc(-c3ccccc3)nc21
